# From ChEMBL document CHEMBL4689842, “EUbOPEN Chemogenomics Library wave 1” (2021)
# Legend:
# Assay type in all cases: toxicity, cell-based
# [1] = test system: Fibroblast; assay: Multiplex assay against human fibroblast
# Summary of the method: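 Compound was added to live cells that had been stained at seeding with Hoechst33342, BioTracker Green Microtubule Cytoskeleton Dye, MitoTracker Red and Annexin V Alexa Fluor 680, and imaging followed on a CQ1 microscope at 37°C and 5% CO2. CellPathfinder machine-learning gating divided cells into Hoechst high-intensity objects or normal cells, normal cells into healthy, pyknosed or fragmented nuclei, and pyknosed cells into mitotic or apoptotic. Tubulin, mitochondrial-mass and membrane-permeability phenotypes are per cents of healthy-nucleus cells.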
# [2] = test system: HEK-293T; assay: Incucyte cell viability with HEK293T; conditions: human, 10 µM, compound concentration 10 uM; further: filed as whole numbers so only -1 and 0 and 1 occur
# [3] = test system: U2OS; assay: Incucyte cell viability with U2OS; conditions: human, 10 µM, compound concentration 10 uM; further: filed as whole numbers so only -1 and 0 and 1 occur
# [4] = 12 h, 1 µM, compound concentration 1 uM, replicate 1
# [5] = 12 h, 1 µM, compound concentration 1 uM, replicate 2
# [6] = 12 h, 10 µM, compound concentration 10 uM, replicate 1
# [7] = 12 h, 10 µM, compound concentration 10 uM, replicate 2
# [8] = 24 h, 1 µM, compound concentration 1 uM, replicate 1
# [9] = 24 h, 1 µM, compound concentration 1 uM, replicate 2
# [10] = 24 h, 10 µM, compound concentration 10 uM, replicate 1
# [11] = 24 h, 10 µM, compound concentration 10 uM, replicate 2
# [12] = 6 h, replicate number 1, timepoint 6 hours
# [13] = 12 h, replicate number 1, timepoint 12 hours
# [14] = 18 h, replicate number 1, timepoint 18 hours
# [15] = 24 h, replicate number 1, timepoint 24 hours
smiles,measurement,setting,value
c1ccc2oc(-c3csc(C4CCN(Cc5nc6ncccc6[nH]5)CC4)n3)cc2c1,Population Apoptotic (%),[1]; [4],73%
same,Population Fragmented Nuclei (%),[1]; [4],30%
same,Population Healthy Nuclei (%),[1]; [4],55%
same,Population Hoechst High Intensity Objects (%),[1]; [4],15%
same,Population Membrane Permeable-Phenotype (%),[1]; [4],9%
same,Population Mitochondria Different-Phenotype (%),[1]; [4],10%
same,Population Mitotic Cells (%),[1]; [4],26%
same,Population Normal (%),[1]; [4],85%
same,Population Pyknosed Nuclei (%),[1]; [4],13%
same,Population Tubulin-Different-Phenotype (%),[1]; [4],12%
same,Total Cell Count,[1]; [4],160
same,Population Apoptotic (%),[1]; [5],25%
same,Population Fragmented Nuclei (%),[1]; [5],59%
same,Population Healthy Nuclei (%),[1]; [5],28%
same,Population Hoechst High Intensity Objects (%),[1]; [5],34%
same,Population Membrane Permeable-Phenotype (%),[1]; [5],15%
same,Population Mitochondria Different-Phenotype (%),[1]; [5],5%
same,Population Mitotic Cells (%),[1]; [5],75%
same,Population Normal (%),[1]; [5],65%
same,Population Pyknosed Nuclei (%),[1]; [5],11%
same,Population Tubulin-Different-Phenotype (%),[1]; [5],26%
same,Total Cell Count,[1]; [5],103
same,Population Apoptotic (%),[1]; [6],63%
same,Population Fragmented Nuclei (%),[1]; [6],25%
same,Population Healthy Nuclei (%),[1]; [6],55%
same,Population Hoechst High Intensity Objects (%),[1]; [6],11%
same,Population Membrane Permeable-Phenotype (%),[1]; [6],3%
same,Population Mitochondria Different-Phenotype (%),[1]; [6],1%
same,Population Mitotic Cells (%),[1]; [6],36%
same,Population Normal (%),[1]; [6],88%
same,Population Pyknosed Nuclei (%),[1]; [6],19%
same,Population Tubulin-Different-Phenotype (%),[1]; [6],4%
same,Total Cell Count,[1]; [6],190
same,Population Apoptotic (%),[1]; [7],66%
same,Population Fragmented Nuclei (%),[1]; [7],65%
same,Population Healthy Nuclei (%),[1]; [7],28%
same,Population Hoechst High Intensity Objects (%),[1]; [7],35%
same,Population Membrane Permeable-Phenotype (%),[1]; [7],21%
same,Population Mitochondria Different-Phenotype (%),[1]; [7],0%
same,Population Mitotic Cells (%),[1]; [7],33%
same,Population Normal (%),[1]; [7],64%
same,Population Pyknosed Nuclei (%),[1]; [7],6%
same,Population Tubulin-Different-Phenotype (%),[1]; [7],0%
same,Total Cell Count,[1]; [7],76
same,Population Apoptotic (%),[1]; [8],50%
same,Population Fragmented Nuclei (%),[1]; [8],38%
same,Population Healthy Nuclei (%),[1]; [8],51%
same,Population Hoechst High Intensity Objects (%),[1]; [8],12%
same,Population Membrane Permeable-Phenotype (%),[1]; [8],10%
same,Population Mitochondria Different-Phenotype (%),[1]; [8],4%
same,Population Mitotic Cells (%),[1]; [8],50%
same,Population Normal (%),[1]; [8],87%
same,Population Pyknosed Nuclei (%),[1]; [8],9%
same,Population Tubulin-Different-Phenotype (%),[1]; [8],17%
same,Total Cell Count,[1]; [8],165
same,Population Apoptotic (%),[1]; [9],25%
same,Population Fragmented Nuclei (%),[1]; [9],64%
same,Population Healthy Nuclei (%),[1]; [9],28%
same,Population Hoechst High Intensity Objects (%),[1]; [9],39%
same,Population Membrane Permeable-Phenotype (%),[1]; [9],25%
same,Population Mitochondria Different-Phenotype (%),[1]; [9],0%
same,Population Mitotic Cells (%),[1]; [9],75%
same,Population Normal (%),[1]; [9],60%
same,Population Pyknosed Nuclei (%),[1]; [9],7%
same,Population Tubulin-Different-Phenotype (%),[1]; [9],25%
same,Total Cell Count,[1]; [9],92
same,Population Apoptotic (%),[1]; [10],90%
same,Population Fragmented Nuclei (%),[1]; [10],26%
same,Population Healthy Nuclei (%),[1]; [10],59%
same,Population Hoechst High Intensity Objects (%),[1]; [10],11%
same,Population Membrane Permeable-Phenotype (%),[1]; [10],2%
same,Population Mitochondria Different-Phenotype (%),[1]; [10],0%
same,Population Mitotic Cells (%),[1]; [10],9%
same,Population Normal (%),[1]; [10],88%
same,Population Pyknosed Nuclei (%),[1]; [10],13%
same,Population Tubulin-Different-Phenotype (%),[1]; [10],2%
same,Total Cell Count,[1]; [10],183
same,Population Apoptotic (%),[1]; [11],100%
same,Population Fragmented Nuclei (%),[1]; [11],59%
same,Population Healthy Nuclei (%),[1]; [11],34%
same,Population Hoechst High Intensity Objects (%),[1]; [11],34%
same,Population Membrane Permeable-Phenotype (%),[1]; [11],13%
same,Population Mitochondria Different-Phenotype (%),[1]; [11],6%
same,Population Mitotic Cells (%),[1]; [11],0%
same,Population Normal (%),[1]; [11],65%
same,Population Pyknosed Nuclei (%),[1]; [11],6%
same,Population Tubulin-Different-Phenotype (%),[1]; [11],0%
same,Total Cell Count,[1]; [11],67
same,Growth Rate,[2]; [12],0
same,Growth Rate,[2]; [13],0
same,Growth Rate,[2]; [14],0
same,Growth Rate,[2]; [15],0
same,Growth Rate,"[3]; 0 h, replicate number 2, timepoint 0 hours",1
same,Growth Rate,[3]; [12],0
same,Growth Rate,[3]; [13],0
same,Growth Rate,"[3]; 12 h, replicate number 2, timepoint 12 hours",1
same,Growth Rate,[3]; [14],0
same,Growth Rate,[3]; [15],1
same,Growth Rate,"[3]; 24 h, replicate number 2, timepoint 24 hours",0
